Data set [1] deals with T1, 5-hydroxytryptamine receptor 6 (Homo sapiens, UniProt P50406). Kind of data set: Antagonist activity at human cloned 5HT6 receptor expressed in human HeLa cells by cyclase assay relative to control. The data set is classed as functional, cell-based.
Data set [2] is described as follows: Ratio of drug level in brain to plasma in rat at 10 mg/kg, po. The data set is classed as ADME, organism-based. On the set-up: dose 10 mg/kg, route oral. The settings on record: read-out: BPR.
Data set [3] addresses 5-hydroxytryptamine receptor 7 (Homo sapiens, UniProt P34969). Kind of data set: Displacement of [3H]LSD from human cloned 5HT7 receptor expressed in human HeLa cells. The data set is classed as cell-based.
Data set [4] in a line: Oral bioavailability in rat at 10 mg/kg. The conditions noted are these: in vivo. The data set is classed as ADME, organism-based.
Data set [5] has as its target T2, 5-hydroxytryptamine receptor 1A (Homo sapiens, UniProt P08908).
T2 sequence (P08908 whole entry): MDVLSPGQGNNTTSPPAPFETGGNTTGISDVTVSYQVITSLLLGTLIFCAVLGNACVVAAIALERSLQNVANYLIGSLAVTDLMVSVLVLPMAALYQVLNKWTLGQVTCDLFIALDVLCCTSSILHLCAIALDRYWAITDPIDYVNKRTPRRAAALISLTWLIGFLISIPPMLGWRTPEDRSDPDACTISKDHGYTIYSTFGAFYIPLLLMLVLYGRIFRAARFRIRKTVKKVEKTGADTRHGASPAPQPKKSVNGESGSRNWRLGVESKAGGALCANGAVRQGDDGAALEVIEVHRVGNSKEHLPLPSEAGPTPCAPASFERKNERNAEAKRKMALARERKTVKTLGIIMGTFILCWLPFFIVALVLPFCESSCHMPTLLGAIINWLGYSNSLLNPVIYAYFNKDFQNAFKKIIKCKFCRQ
Kind of data set: Displacement of [3H]LSD from human cloned 5HT1A receptor expressed in human HeLa cells. The data set is classed as cell-based. (Loss of bound radioactivity is the signal in a displacement assay; it reports binding, not function.)

Data set [6] has as its target T3, 5-hydroxytryptamine receptor 2B (Homo sapiens, UniProt P41595). Kind of data set: Displacement of [3H]LSD from human cloned 5HT2B receptor expressed in human HeLa cells. Format: cell-based.
Data set [7] deals with T4, Alpha-2A adrenergic receptor (Homo sapiens, UniProt P08913).
T4 sequence (P08913 whole entry): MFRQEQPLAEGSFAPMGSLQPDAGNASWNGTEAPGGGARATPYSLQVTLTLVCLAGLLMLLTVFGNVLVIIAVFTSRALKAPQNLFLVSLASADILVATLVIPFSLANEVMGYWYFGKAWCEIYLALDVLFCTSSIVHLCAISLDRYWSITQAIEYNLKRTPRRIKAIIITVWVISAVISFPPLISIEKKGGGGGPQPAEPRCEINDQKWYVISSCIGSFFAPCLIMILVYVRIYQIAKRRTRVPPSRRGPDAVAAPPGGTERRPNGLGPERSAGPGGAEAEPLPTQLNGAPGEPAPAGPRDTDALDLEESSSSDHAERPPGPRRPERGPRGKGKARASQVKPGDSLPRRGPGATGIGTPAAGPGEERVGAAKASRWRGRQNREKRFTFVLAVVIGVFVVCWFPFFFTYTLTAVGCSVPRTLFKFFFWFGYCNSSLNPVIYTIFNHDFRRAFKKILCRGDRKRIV
Kind of data set: Displacement of [3H]LSD from human cloned alpha2A adrenergic receptor expressed in human HeLa cells. Format: cell-based.

Another data set has as its target D(2) dopamine receptor (Homo sapiens, UniProt P14416). Kind of data set: Displacement of [3H]LSD from human cloned dopamine D2 receptor expressed in human HeLa cells. The data set is classed as cell-based.
Data set [8] deals with 5-hydroxytryptamine receptor 1D (Homo sapiens, UniProt P28221). Kind of data set: Displacement of [3H]LSD from human cloned 5HT1D receptor expressed in human HeLa cells. Format: cell-based.
Data set [9] has as its target T5, 5-hydroxytryptamine receptor 2C (Homo sapiens, UniProt P28335).
T5 sequence (P28335 whole entry): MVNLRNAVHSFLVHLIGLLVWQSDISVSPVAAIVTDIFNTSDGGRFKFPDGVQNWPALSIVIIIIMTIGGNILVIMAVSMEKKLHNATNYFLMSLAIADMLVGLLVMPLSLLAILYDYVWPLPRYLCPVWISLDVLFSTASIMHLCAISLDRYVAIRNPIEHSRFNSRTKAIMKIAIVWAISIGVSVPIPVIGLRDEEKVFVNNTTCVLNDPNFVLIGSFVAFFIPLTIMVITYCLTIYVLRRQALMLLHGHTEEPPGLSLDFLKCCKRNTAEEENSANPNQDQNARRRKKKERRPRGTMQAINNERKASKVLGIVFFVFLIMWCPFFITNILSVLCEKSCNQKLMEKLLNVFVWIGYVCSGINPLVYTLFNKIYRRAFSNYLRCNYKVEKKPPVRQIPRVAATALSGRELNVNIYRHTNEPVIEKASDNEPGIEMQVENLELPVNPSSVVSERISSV
Kind of data set: Displacement of [3H]LSD from human cloned 5HT2C receptor expressed in human HeLa cells. The data set is classed as cell-based.

Data set [10] deals with T3, 5-hydroxytryptamine receptor 2B. Kind of data set: Agonist activity at human recombinant 5HT2B receptor expressed in CHOK1 cells at 0.0001 to 10 uM by FLIPR assay. The settings on record: CHO-K1. Format: functional, cell-based.
The target of data set [11] is 5-hydroxytryptamine receptor 1B (Homo sapiens, UniProt P28222). Kind of data set: Displacement of [3H]LSD from human cloned 5HT1B receptor expressed in human HeLa cells. The data set is classed as cell-based.
For data set [12], the target named is T1, 5-hydroxytryptamine receptor 6. Kind of data set: Antagonist activity at human cloned 5HT6 receptor expressed in human HeLa cells by cyclase assay. The data set is classed as functional, cell-based.
For data set [13] the target is unchanged. Kind of data set: Displacement of [3H]LSD from human cloned 5HT6 receptor expressed in human HeLa cells. The data set is classed as cell-based. A digest of the protocol: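 Radioligand displacement of [3H]LSD from cloned human 5-HT6 receptor stably expressed in HeLa cells. All test substances were used as HCl salts. Ki was determined in triplicate.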

Data set [14] can be described thus: Plasma protein binding in rat at 10 mg/kg, po. Format: ADME, organism-based. The settings on record: read-out: PPB (converted). Also noted: dose 10 mg/kg, route oral.
Data set [15] has as its system Rattus norvegicus. Kind of data set: Enhancement of memory in po dosed rat assessed as minimum effective dose measured after 48 hrs delay by novel object recognition test. The conditions noted are these: read-out: MED. Format: functional.
The nature of data set [16]: Ratio of drug level in brain to plasma in dog at 10 mg/kg, po. The data set is classed as ADME, organism-based, Canis lupus familiaris. On the set-up: dose 10 mg/kg, route oral. The settings on record: read-out: BPR.
For data set [17], the system named is Rattus norvegicus. Kind of data set: Induction of acetylcholine release in hippocampus of rat at 10 mg/kg, po. The data set is classed as functional, organism-based. Also noted: dose 10 mg/kg.
Data set [18] relates to Rattus norvegicus. Kind of data set: Induction of glutamate release in hippocampus of rat at 10 mg/kg, po. Format: functional, organism-based. Also noted: dose 10 mg/kg.
The subject of data set [19] is Rattus norvegicus. Kind of data set: Inhibition of scopolamine-induced memory deficit in po dosed rat by novel object recognition test. Format: functional. The settings on record: read-out: MED.
Data set [20] in a line: Protein binding in rat brain at 10 mg/kg, po. The data set is classed as ADME, organism-based. Also noted: dose 10 mg/kg, route oral. The conditions noted are these: read-out: PPB (converted).
The nature of data set [21]: Solubility of the compound in water. Format: physicochemical.
Data set [22] in a line: Oral bioavailability in dog at 10 mg/kg. Format: ADME, organism-based, Canis lupus familiaris. The conditions noted are these: in vivo.
Data set [23] relates to Rattus norvegicus. Kind of data set: Enhancement of memory in po dosed rat measured after 48 hrs delay by novel object recognition test. The data set is classed as functional, organism-based.

Activity calls are given as the source filed them. No cut-off for these calls is given here.

Chain of 5-hydroxytryptamine receptor 7 (P34969 whole entry): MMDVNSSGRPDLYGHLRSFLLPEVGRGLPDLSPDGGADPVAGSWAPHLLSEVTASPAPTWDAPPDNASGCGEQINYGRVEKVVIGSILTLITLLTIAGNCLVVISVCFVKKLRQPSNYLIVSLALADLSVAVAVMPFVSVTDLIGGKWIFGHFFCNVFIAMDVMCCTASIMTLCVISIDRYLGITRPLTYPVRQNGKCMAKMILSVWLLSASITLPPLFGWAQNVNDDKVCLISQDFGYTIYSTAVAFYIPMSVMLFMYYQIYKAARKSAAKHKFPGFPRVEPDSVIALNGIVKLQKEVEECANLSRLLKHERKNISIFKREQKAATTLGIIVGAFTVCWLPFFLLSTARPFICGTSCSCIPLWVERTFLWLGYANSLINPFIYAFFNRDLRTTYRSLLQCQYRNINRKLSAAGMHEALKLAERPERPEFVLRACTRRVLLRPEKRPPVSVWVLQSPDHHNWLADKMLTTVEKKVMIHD
Chain of D(2) dopamine receptor (P14416 whole entry): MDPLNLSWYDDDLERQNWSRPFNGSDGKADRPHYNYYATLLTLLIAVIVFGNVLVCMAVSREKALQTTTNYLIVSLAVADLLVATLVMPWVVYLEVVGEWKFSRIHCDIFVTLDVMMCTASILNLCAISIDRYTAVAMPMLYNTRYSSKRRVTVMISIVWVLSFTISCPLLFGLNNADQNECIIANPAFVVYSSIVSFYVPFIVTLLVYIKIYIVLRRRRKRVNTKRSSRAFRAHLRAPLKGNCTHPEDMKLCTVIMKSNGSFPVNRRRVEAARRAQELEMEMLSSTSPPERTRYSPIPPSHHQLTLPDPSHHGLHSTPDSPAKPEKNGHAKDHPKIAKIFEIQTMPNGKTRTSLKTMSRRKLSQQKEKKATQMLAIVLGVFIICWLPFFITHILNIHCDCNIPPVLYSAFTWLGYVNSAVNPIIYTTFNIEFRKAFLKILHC
T1 sequence (P50406 whole entry): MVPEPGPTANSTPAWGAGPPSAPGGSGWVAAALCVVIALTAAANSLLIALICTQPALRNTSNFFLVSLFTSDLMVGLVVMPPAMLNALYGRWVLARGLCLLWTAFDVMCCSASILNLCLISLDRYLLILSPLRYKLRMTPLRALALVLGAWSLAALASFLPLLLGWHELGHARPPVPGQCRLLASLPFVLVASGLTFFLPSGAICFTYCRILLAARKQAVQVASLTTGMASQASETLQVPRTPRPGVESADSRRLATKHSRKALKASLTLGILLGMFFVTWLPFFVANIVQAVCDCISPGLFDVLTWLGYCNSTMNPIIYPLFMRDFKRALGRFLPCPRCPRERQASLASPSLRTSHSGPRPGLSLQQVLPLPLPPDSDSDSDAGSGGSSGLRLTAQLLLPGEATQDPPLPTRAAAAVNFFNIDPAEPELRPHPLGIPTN
Chain of 5-hydroxytryptamine receptor 1D (P28221 whole entry): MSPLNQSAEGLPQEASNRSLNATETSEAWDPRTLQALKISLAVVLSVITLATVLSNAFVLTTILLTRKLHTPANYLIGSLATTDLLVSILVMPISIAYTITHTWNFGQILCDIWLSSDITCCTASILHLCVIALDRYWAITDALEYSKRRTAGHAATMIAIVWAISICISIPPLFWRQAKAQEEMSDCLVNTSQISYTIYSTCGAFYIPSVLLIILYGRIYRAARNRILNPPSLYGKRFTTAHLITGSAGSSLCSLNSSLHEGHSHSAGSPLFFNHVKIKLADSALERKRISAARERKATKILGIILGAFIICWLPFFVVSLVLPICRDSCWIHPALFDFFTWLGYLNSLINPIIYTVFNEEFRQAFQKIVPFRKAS
T3 sequence (P41595 whole entry): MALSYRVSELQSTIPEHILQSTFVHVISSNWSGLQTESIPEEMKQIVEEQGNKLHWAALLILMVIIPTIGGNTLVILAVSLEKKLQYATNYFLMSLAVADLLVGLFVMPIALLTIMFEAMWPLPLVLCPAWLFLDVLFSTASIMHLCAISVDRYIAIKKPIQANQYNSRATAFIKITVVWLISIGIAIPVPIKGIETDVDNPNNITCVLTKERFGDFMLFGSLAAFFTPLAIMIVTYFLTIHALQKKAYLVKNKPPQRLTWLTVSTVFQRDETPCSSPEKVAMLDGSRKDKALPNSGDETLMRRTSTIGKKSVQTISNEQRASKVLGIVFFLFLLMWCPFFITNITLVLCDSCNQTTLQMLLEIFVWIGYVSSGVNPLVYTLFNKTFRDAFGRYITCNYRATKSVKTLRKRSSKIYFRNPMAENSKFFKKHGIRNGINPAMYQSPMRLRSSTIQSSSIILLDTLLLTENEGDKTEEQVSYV
Chain of 5-hydroxytryptamine receptor 1B (P28222 whole entry): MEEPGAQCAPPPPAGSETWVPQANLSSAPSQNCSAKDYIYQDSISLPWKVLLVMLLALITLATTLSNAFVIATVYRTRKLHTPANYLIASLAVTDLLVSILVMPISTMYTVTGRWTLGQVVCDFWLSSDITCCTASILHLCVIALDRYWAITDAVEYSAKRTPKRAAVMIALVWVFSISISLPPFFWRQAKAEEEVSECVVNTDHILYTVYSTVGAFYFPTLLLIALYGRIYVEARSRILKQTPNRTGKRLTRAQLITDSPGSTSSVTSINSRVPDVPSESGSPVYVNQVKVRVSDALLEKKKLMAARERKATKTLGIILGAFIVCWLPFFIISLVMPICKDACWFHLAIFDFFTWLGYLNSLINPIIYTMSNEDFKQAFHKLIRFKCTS

Molecule `O=S(=O)(c1cccc2ccccc12)c1nn(Cc2ccccc2)c2ccc(N3CCNCC3)cc12` yielded an Imax in data set [1] of 100%. Also, the Kp in data set [2] was more than 0.5. Moreover, the Ki in [3] was more than 5 µM; in [5], more than 5 µM; in [6], 0.141 µM; in data set [7], more than 5 µM; at D(2) dopamine receptor, 0.605 µM; in [8], more than 5 µM. Also, the Ki in data set [9] was 1.07 µM; in data set [11], more than 5 µM. This molecule also yielded a bioavailability in [4] of more than 50%. In [10], the outcome was inactive.
`CN1CCN(c2ccc3[nH]nc(S(=O)(=O)c4cccc5ccccc45)c3c2)CC1` showed an Imax in [1] of 100%. Besides, inhibition in data set [12] was half-maximal at 0.008 µM (IC50). For the same molecule, the Ki is 0.579 µM in [3]; more than 5 µM in [5]; 0.601 µM in data set [6]; more than 5 µM in data set [7]; 0.0016 µM in data set [13]; 0.334 µM on D(2) dopamine receptor. Moreover, the inhibitory constant (Ki) in data set [8], in data set [9] and in data set [11] was more than 5 µM each time. Moreover, in [4], the bioavailability was 5%. Besides, the outcome in data set [10] was inactive.
For the molecule `O=S(=O)(c1cccc2ccccc12)c1n[nH]c2ccc(N3CCNCC3)cc12`, the fraction unbound in data set [14] and in [20] was 0.2 each time. In addition, the Imax in data set [1] is 100%. The molecule also showed an IC50 in [12] of 0.013 µM. The minimal effective dose with Rattus norvegicus [15] stood at 3 mg/kg; in the data set on Rattus norvegicus [19], 0.03 mg/kg. Besides, the Kp in [16] and in data set [2] was less than 0.2 throughout. Besides, the outcome in the data set with Rattus norvegicus [17] and in the data set on Rattus norvegicus [18] was Active. Moreover, the inhibition constant Ki in data set [3] is 1.56 µM; in data set [5] it was 0.573 µM; in [6], 0.236 µM; in data set [7], more than 5 µM; at D(2) dopamine receptor, more than 5 µM; in data set [8] it was more than 5 µM. Moreover, the Ki in data set [9] and in [11] was more than 5 µM each time. Moreover, the bioavailability in [4] and in data set [22] was more than 20% in each case. Also, the solubility in [21] is more than 0.1 mg/mL. For the same molecule, in the data set with Rattus norvegicus [23], the Activity entry is “Dose-dependent effect”. In addition, in data set [10], the outcome was inactive.

A word on the Ki: it is the dissociation constant of the complex between target and ligand, obtained from inhibition or displacement. Low readings indicate tighter binding, high ones weaker binding. As a reminder, the bioavailability is the share of a dose that reaches the circulation, judged against a reference dose that is usually intravenous. A higher bioavailability goes with much systemic uptake. As usually defined, the IC50 is the concentration needed to halve the response being measured. The low end stands for greater potency, the high end for weaker potency. The term solubility denotes the concentration that dissolves in the medium under given conditions. A high value points to a readily soluble substance.
